Tested on: MS2 coat protein
Assay: apparent Kd, MS2 coat protein; higher = weaker binding; RNA-MaP array; FMN 200 µM where present
How it was run: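 Designs were transcribed by stalled E. coli RNA polymerase on Illumina sequencing-chip clusters. They were titrated with SNAP-549-labelled MS2 coat protein from 0.7 or 1.5 nM, doubling to 3 µM, without and then with constant ligand. Buffer: 100 mM Tris-HCl pH 7.5, 80 mM KCl, 4 mM MgCl2, BSA, DTT, yeast tRNA, Tween-20. Green signal was normalised to red-channel RNA signal and control-cluster median Fmax. Apparent Kd is the median of filtered per-cluster binding-curve fits.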

[1] = designed as: OFF switch for flavin mononucleotide, no ligand
[2] = ligand present: flavin mononucleotide, designed as: OFF switch for flavin mononucleotide
[3] = designed as: ON switch for flavin mononucleotide, no ligand
[4] = ligand present: flavin mononucleotide, designed as: ON switch for flavin mononucleotide

GCUCUUGUCAAGAAGGGCUCGCGGGACGCUGCAGCAGGAUAUUGACAUGAGGAUCACCCAUGUCGACCGGAACACCAUUGAGGG
apparent Kd [1]: 22.2 nM | apparent Kd [2]: 196 nM

GCUGCAUAGGCAGGAUAUGCAAUAAUUCGAAUAAAAUAUAACGAAUUAACAUGAGGAUCACCCAUGUAGAAGGGCCUGUGCAGU
apparent Kd [1]: 18.4 nM | apparent Kd [2]: 16 nM

GCUGGACAAGGAUAUACAUUCGUGCUUCGGCACGUAAGAUCACAUGAGGAUCACCCAUGUAGAAGGUGUCCAGC
apparent Kd [1]: 67.8 nM | apparent Kd [2]: 612 nM

GCUGUAAAUGAGAAGGCGAUCAUGAAACAUGAUCGAGGAUAUCAUGUUUACAUGAGGAUCACCCAUGUAUGGGUAUAUUGCAGC
apparent Kd [3]: 618 nM | apparent Kd [4]: 19.6 nM

GCUGUCGCAUGAGGAUAUGGUCAGGUUUCCUGACCAGAAGGCAUGUCGAUAGACAUGAGGAUCACCCAUGUAGUAAAGACAGCA
apparent Kd [3]: 855 nM | apparent Kd [4]: 66.1 nM

GCUGUCGCGUGAGGAUAUGGUCGGCUUUGCUGACCAGAAGGCAUGUCAAUAGACAUGAGGAUCACCCAUGUGGUUAGGGCGGCU
apparent Kd [3]: 1020 nM | apparent Kd [4]: 134 nM

GCUUCACAUGAGGAUCACCCAUGUCUUCGGAGUCGAGGAUAUGGUAACUGUAAACAGUUGCCAGAAGGCGAGGAGC
apparent Kd [3]: 59.6 nM | apparent Kd [4]: 35.5 nM

GCUUGUGGGCAAGGAUAUCCUACGUUGUUCUGGUUCGUGUCUGUCACAUGAGGAUCACCCAUGUGGGAGAAGGUGCAUUUGGUG
apparent Kd [1]: 19.7 nM | apparent Kd [2]: 17.1 nM

GCUUGUGUUGAGGAUAUGCGCCGGCUCGCUGGCGCAGAAGGCGGCACAUGAGGAUCACCCAUGUCAGUUCGCGC
apparent Kd [1]: 19 nM | apparent Kd [2]: 157 nM

GGAAAUCAUGUAGGAUAUGCAUGGCGAAGCUACGCAGAAGGACAUGAGGAUCACCCAUGUUAUAGCGUCCGAUAAAGGAUGCAA
apparent Kd [1]: 117 nM | apparent Kd [2]: 164 nM

GGAAUACAUGAGGAUCACCCAUGUAAGGAUAUGCUGAUUAAAUUGGAUUAAUUAUGCAGCAGAAGGUACAAAAG
apparent Kd [1]: 78.7 nM | apparent Kd [2]: 79.6 nM

GGACAUGAGGAUCACCCAUGUUCUCCAGAAGGCCGUACAUUUAAAAGUGGAUGGAUUAGUGUUGCGGAGGAUAUGGAGGUGCAA
apparent Kd [3]: 77.1 nM | apparent Kd [4]: 16.7 nM

GGACCGCGUAGAAUUAGCGGCCGGCAGGAUAUGACAUGAGGAUCACCCAUGUGAACUCCAUUGGGUCAGAAGGGCCACGACACA
apparent Kd [1]: 20.6 nM | apparent Kd [2]: 96.4 nM

GGACGUCACAUGAACAUGAGGAUCACCCAUGUAAAUUCUCAUGAGGAUAUGGAUCCUAAUUGGAUCCAGAAGGCAUGGACGUCC
apparent Kd [3]: 960 nM | apparent Kd [4]: 373 nM

GGACGUCACAUGAACAUGAGGAUCACCCAUGUAACUAGACAUGAGGAUAUGGUUCCUAAUUGGAACCAGAAGGCAUGGACGUCC
apparent Kd [3]: 224 nM | apparent Kd [4]: 33 nM

GGAGAGGAAACAUGAGGAUCACCCAUGUGAGUGGUCCGAAUAUAGGAUAUCCACACGAGAAGUGUGGAGAAGGAUAACCUCUCC
apparent Kd [1]: 73 nM | apparent Kd [2]: 90.2 nM

GGAGAUACAUGAGGAUCACCCAUGUAGGAUAUCGGGUAUAUAUAUGGCGAAAGCCAUAUAUAUACCGAGAAGGGCGUACACACC
apparent Kd [1]: 8.59 nM | apparent Kd [2]: 8.11 nM

GGAGCAACAUGAGGAUCACCCAUGUAGGAUAUCGCUAUUGUAAUCAUGAAACAUGAUUACAAUAGCGAGAAGGACAUAUGCUGG
apparent Kd [1]: 24.9 nM | apparent Kd [2]: 27.3 nM

GGAGCACACAUUAACAUGAGGAUCACCCAUGUCAAAAGACAUGAGGAUAUGGAUCCGAAAAGGAUCCAGAAGGCAUGGUUCUCC
apparent Kd [3]: 365 nM | apparent Kd [4]: 19.6 nM

GGAGCACACAUUAACAUGAGGAUCACCCAUGUCAAAGGACAUGAGGAUAUGGAUCCGAAAAGGAUCCAGAAGGCAUGGUGCUCC
apparent Kd [3]: 173 nM | apparent Kd [4]: 11.1 nM

GGAGCCGGCACCGAGGAUAUUCAUAUUAAAACAUGAGGAUCACCCAUGUAGGCCAGAAGGCCUUGGGAGAAGGCGGAUCGGCUCG
apparent Kd [3]: 611 nM | apparent Kd [4]: 38.4 nM

GGAGGACAUGAGGAUCACCCAUGUGGAUGGGCGCUAGGAUAUGCGAGAGGAGGGAGUGGAGCAGAAGGAGUGGGUU
apparent Kd [3]: 65.6 nM | apparent Kd [4]: 57.5 nM

GGAUACAUCGGAGGAUAUCAUGUAAAUACAUGAGGAUCACCCAUGUCGAUGGAGACAUCGGAGAUUGAGAAGGCCGAUGUACCG
apparent Kd [3]: 164 nM | apparent Kd [4]: 8.95 nM

GGAUAGGACAGAGGAUAUACAGAUAGGAUCUACUAUCAAACAAUCCUCACAUGAGGAUCACCCAUGUAGAAGGCUGUCCUAUCG
apparent Kd [1]: 103 nM | apparent Kd [2]: 688 nM

GGAUAGGACAGAGGAUAUACAGAUAGGAUCUACUAUCAAACAAUCCUGACAUGAGGAUCACCCAUGUAGAAGGCUGUCCUAUCG
apparent Kd [1]: 24.6 nM | apparent Kd [2]: 85.1 nM

GGAUAGGACAGAGGAUAUACAGAUAGGAUCUACUAUCAAACAUUCCUGACAUGAGGAUCACCCAUGUAGAAGGCUGUCCUAUCG
apparent Kd [1]: 22.7 nM | apparent Kd [2]: 75.4 nM

GGAUAGGACAGAGGAUAUACCGAUAGGAGAUACUAUCGACUAGUCCUCACAUGAGGAUCACCCAUGUAGAAGGCUGUCCUAUCG
apparent Kd [1]: 23.3 nM | apparent Kd [2]: 234 nM
